DSG3 Ab inh – blocks pemphigus antibody binding to human desmoglein-3 | P32926 | DSG3-coupled beads, scFv-anti-DSG3-GFP binding, flow cytometry; hits give low values | binding (percent of control), % at 10 µM | 310,000 compounds, 0.48% hits | AID 588358;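 active = binding more than 3 SD below its plate's average and above zero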;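 also: hits lower antibody fragment binding to DSG3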
Target sequence (P32926 whole entry, looked up, the tested form may be a part): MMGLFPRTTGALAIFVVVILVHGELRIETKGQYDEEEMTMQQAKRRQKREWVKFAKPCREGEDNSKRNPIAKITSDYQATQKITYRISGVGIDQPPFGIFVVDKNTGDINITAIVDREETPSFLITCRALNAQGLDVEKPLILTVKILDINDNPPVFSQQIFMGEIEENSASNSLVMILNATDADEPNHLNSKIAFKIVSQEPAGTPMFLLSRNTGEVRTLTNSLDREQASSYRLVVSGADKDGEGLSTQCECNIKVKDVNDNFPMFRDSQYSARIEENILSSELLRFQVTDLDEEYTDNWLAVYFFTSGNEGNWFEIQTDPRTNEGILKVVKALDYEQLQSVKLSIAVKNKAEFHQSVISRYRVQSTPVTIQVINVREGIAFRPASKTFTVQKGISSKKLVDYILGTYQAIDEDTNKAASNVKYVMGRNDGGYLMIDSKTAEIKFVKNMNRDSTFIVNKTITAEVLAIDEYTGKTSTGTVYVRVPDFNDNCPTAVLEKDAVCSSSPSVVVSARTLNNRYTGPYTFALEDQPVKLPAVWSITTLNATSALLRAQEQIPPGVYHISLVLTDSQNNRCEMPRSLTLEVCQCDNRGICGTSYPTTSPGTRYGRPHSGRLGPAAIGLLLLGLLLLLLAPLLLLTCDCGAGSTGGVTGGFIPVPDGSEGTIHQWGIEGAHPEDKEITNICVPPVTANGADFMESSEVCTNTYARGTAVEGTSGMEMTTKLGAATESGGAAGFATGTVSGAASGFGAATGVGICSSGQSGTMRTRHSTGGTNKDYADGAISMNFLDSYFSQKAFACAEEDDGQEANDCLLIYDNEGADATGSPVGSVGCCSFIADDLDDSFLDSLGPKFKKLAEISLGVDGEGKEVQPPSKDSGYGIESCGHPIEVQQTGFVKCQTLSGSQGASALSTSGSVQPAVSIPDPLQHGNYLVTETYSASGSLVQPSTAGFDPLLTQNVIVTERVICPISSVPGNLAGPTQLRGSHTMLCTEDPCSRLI
Apaf1 inhib – blocks human Apaf-1 apoptosome activity; AID 489030; 330,000 compounds, 0.71% hits; reconstituted apoptosome caspase-3 activity, DEVD-Rh110 fluorescence; inhibition, % at 20 µM; O14727; active = inhibition of at least 40% at 20 µM;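 also: plate controls were DMSO wells for no effect and DEVD-CHO caspase inhibitor wells for full effect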
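Assay system: Apoptosome proteins | Medium: pH 7.5 Hepes buffer with CHAPS, BSA, DTT | Also added: Cytochrome c and DEVD-Rh110 substrate | Times: 30 min plus 50 min, RT | Detection: Rhodamine 110 fluorescence at Ex 480/Em 540 nm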
MEKK2mut PB1 HTS – signal of MEK5 binding to mutant human MEKK2 PB1 domain | 290,000 compounds, 0.35% hits | AID 1530 | bead flow cytometry, Alexa488-MEK5 binding to MEKK2 mutant | percent response, % at 10 µM; in the data active = percent response above about 24%, passing the limit was not always enough
UBC13 polyUb – human UBC13 polyubiquitination inhibition | AID 485273 | UBC13 polyubiquitin chain formation, TR-FRET | 330,000 compounds, 0.47% hits | inhibition, % at 20 µM | P61088; in the data active = inhibition above about 45%, passing the limit was not always enough
MEKK2wt PB1 HTS – raises or lowers MEK5 binding to wildtype human MEKK2 PB1 domain | Q9Y2U5 | bead flow cytometry, Alexa488-MEK5 binding to MEKK2 WT; actives lie on both sides | binding response (% of control), % at 10 µM | 290,000 compounds, 1.1% hits | AID 1531; in the data active = binding response below about 67% or above about 130%
MEKK3 PB1 HTS – raises or lowers MEK5 binding to the human MEKK3 PB1 domain; Q99759; binding response (% of control), % at 10 µM; 290,000 compounds, 1.4% hits; bead-based flow cytometry, Alexa488-MEK5 binding to MEKK3; actives lie on both sides; 0 = blocked by unlabeled MEK5, 100 = vehicle;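 active = binding response more than 3 SD above or below the average of its plate-row segment, actives on both sides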;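 also: Alexa488 bead fluorescence after subtracting the streptavidin-only scavenger bead signal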
Apaf-1 inh conf2 – Apaf-1 inhibition, single-dose confirmed. shares compounds with Apaf1 inhib. reconstituted apoptosome, caspase-3 DEVD-Rh110 fluorescence. inhibition, % at 20 µM. 1,800 compounds, 25% hits. AID 504614;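 active = mean inhibition of at least 40% at 20 µM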;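 also: plate controls were DMSO wells for no effect and DEVD-CHO caspase inhibitor control wells for full effect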
Rh110 quench – interferes with Rh110 fluorescence, flagging false Apaf-1 inhibitors; shares compounds with Apaf1 inhib; 1,800 tested, under 10 active; activation (fluorescence interference), % at 20 µM; Rh110 fluorescence interference, quenched caspase reaction;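 active = signal rise of 40% or more at 20 µM, treated as a fluorescence artifact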
Apaf1 inh interf – shows fluorescence interference in the Apaf-1 inhibitor assay format; shares compounds with Apaf1 inhib; fluorescence interference counterscreen, Apaf-1 assay format; IC50, µM; 460 tested, under 10 active; call rule not given here
Numbers without * were called inactive; · = no result shown; ! = not active in a repeat. This is a sample that favours compounds with a hit; in the whole collection about 3.2% have one here.

SMILES	DSG3 Ab inh	Apaf1 inhib	MEKK2mut PB1 HTS	UBC13 polyUb	MEKK2wt PB1 HTS	MEKK3 PB1 HTS	Apaf-1 inh conf2	Rh110 quench	others
CCCCc1cc(=O)oc2cc(OCC(=O)NCCN3CCOCC3)c(Cl)cc12	100.0	60.8*	0.0	-0.4	100.0	98.0	10.6	5.8
CCc1ccc(NC(=O)[C@H](Cc2c[nH]c3ccccc23)NC(=O)[C@@H]2Cc3ccccc3CN2)cc1	109.8	41.1*	6.0	11.9	116.0	101.0	18.4	0.9
CC(C)(C)C(=O)Nc1ccc(S(=O)(=O)c2ccc(NC(=O)C(C)(C)C)cc2)cc1	107.7	-10.7	5.0	-9.8	103.0	105.0	·	·
CCN(CC)CCNC(=O)C1(O)c2cc(Br)ccc2NC(=O)N1c1ccccc1 (stereo unspecified)	101.9	-0.6	6.0	9.3	107.0	104.0	·	·
O=C1c2cccc3cccc(c23)C(=O)N1CC1CCN(S(=O)(=O)c2ccccc2)CC1	98.3	·	·	·	·	·	·	·
CSc1ccc(/C=N/NC(=O)CNc2cccc3ccccc23)cc1	92.2	85.7*	16.0	-60.4	122.0	105.0	15.7	-2.8
O=C1C=C(Nc2ccccc2O)c2ccccc2C1=O	94.2	96.4*	-1.0	-322.8	102.0	101.0	92.5*	0.6	Apaf1 inh interf=>100
COc1ccc(CCNC(=O)CN2C(=O)COc3ccc(S(=O)(=O)N4CCOCC4)cc32)cc1OC	·	-5.5	5.0	3.7	107.0	105.0	·	·
COc1ccc(C2/C(=C(/O)c3ccc4c(c3)CC(C)O4)C(=O)C(=O)N2CCCn2ccnc2)cc1 (stereo unspecified)	100.6	41.6*	6.0	-41.2	107.0	105.0	6.8	3.9
CCC(CC)c1nnc(NC(=O)CN2C(=O)c3ccccc3C2=O)s1	96.7	86.8*	1.0	6.1	101.0	97.0	4.4	-2.7
CCC(C)Sc1ccc(-c2nc3ccc(C)cn3c2NC2CCCCC2)cc1 (stereo unspecified)	104.4	40.9*	·	29.1	·	·	7.6	6.9
CCOc1ccccc1NC(=O)c1cc(-c2ccccn2)nc2ccccc12	95.8	52.8*	·	-8.0	·	·	15.2	6.7
O=C(O)CNS(=O)(=O)c1ccc2c3c(cccc13)C(=O)N2	117.2	1.0	-1.0	-7.1	97.0	99.0	·	·
COc1ccc(C)cc1NC(=O)/C=C/c1ccc(OC)c(S(=O)(=O)N2CCOCC2)c1	100.1	-2.6	·	-18.7	·	·	·	·
CSCCC(NC(=O)c1ccco1)C(=O)N1CC(C)OC(C)C1 (stereo unspecified)	·	-7.2	·	3.9	·	·	·	·
Cn1c(SCC(=O)Nc2ccc3nc(SCC(=O)N4CCCC4)sc3c2)nnc1-c1ccccc1	·	65.8*	5.0	-10.3	102.0	103.0	11.7	-2.4
COc1ccc(-c2coc3cc(O[C@@H]4O[C@H](CO)[C@@H](O)[C@H](O)[C@H]4O)ccc3c2=O)cc1	104.5	-8.1	·	-0.7	·	·	·	·
Cc1cc(C)c(NC(=O)c2cccc3c2C(=O)N(C2CCCCC2)C3)c(C)c1	95.3	14.5	-2.0	-14.7	87.0	98.0	·	·
Cc1ccc(SCc2nc3ccccc3n2CC(=O)Nc2ccccc2)cc1	107.5	4.8	4.0	7.9	100.0	98.0	·	·
CC(C)CCC(C)N=Cc1c(O)n(Cc2ccccc2)c(=O)c2ccccc12 (stereo unspecified)	101.1	59.7*	11.0	-3.7	105.0	106.0	56.2*	2.8	Apaf1 inh interf=>100
CCCCC[n+]1ccn(C2=C([O-])c3ccccc3C(=O)/C2=N\S(=O)(=O)c2ccccc2)c1	104.0	52.9*	3.0	-90.8	106.0	104.0	62.5*	7.9	Apaf1 inh interf=>100
CC(=O)N=Cc1c(C)c(C#N)c(=O)n(C)c1O	96.1	43.9*	9.0	-12.7	105.0	104.0	-1.8	-0.9
O=C(c1ccc(Cl)c(S(=O)(=O)N2CCOCC2)c1)N1CCN(c2ccccc2)CC1	115.3	-0.5	7.0	7.1	107.0	104.0	·	·
O=C(C[C@H]1C[C@H](C(=O)N2CCCCC2)[C@@]2(CCc3ccccc3)c3[nH]c4ccc(Cl)cc4c3CCN2C1=O)NCCCn1ccnc1	98.9	60.6*	·	·	·	·	26.4	10.4
O=C(O)c1cccc(Nc2nc(-c3ccc([N+](=O)[O-])cc3)nc3ccccc23)c1	95.7	16.2	6.0	-17.9	100.0	108.0	·	·
SMILES	DSG3 Ab inh	Apaf1 inhib	MEKK2mut PB1 HTS	UBC13 polyUb	MEKK2wt PB1 HTS	MEKK3 PB1 HTS	Apaf-1 inh conf2	Rh110 quench	others
Clc1ccc(OCCSc2nnnn2C2CCCCC2)cc1	96.5	65.2*	5.0	0.2	99.0	99.0	12.0	0.8
CCOC(=O)C1=CN(Cc2cccc(F)c2)S(=O)(=O)N(CC)C1c1ccccc1 (stereo unspecified)	104.0	28.4	·	·	·	·	·	·
CN1CCN(c2ccc3sc(-n4ccc5ccccc54)nc3c2)CC1	108.2	·	·	·	·	·	·	·
CCCCN(C)C(=O)C1CCCN(S(=O)(=O)c2ccc3c(c2)CC(C)N3C(=O)C2CC2)C1 (stereo unspecified)	102.1	4.2	4.0	15.5	101.0	105.0	·	·
N#Cc1c(N(CCO)CCO)nc(N)c2c(N)nc3c(c12)CC(=O)N3Cc1cccs1	87.7	72.8*	-11.0	-1.0	89.0	88.0	42.2*	12.4	Apaf1 inh interf=>100
Cc1cc2ccccc2n1CCNC(=O)C1CCCCC1	96.4	44.2*	8.0	14.3	106.0	103.0	8.3	7.2
Cc1ccc2cc(C(c3nnnn3Cc3ccccc3)N3CCc4ccccc43)c(=O)[nH]c2c1 (stereo unspecified)	98.2	43.3*	-1.0	5.5	94.0	106.0	18.3	4.3
CN1CCc2cccc3c2[C@H]1Cc1ccc(O)c(O)c1-3	113.3	42.2*!	3.0	3.5	100.0	88.0	6.3	6.9
COC(=O)c1c(C)[nH]c(C(=O)COC(=O)CCc2ccc(OC)c(OC)c2)c1C	101.8	·	·	·	·	·	·	·
COc1ccc2cc(C(c3nnnn3C3CCCC3)N3CCc4ccccc4C3)c(=O)[nH]c2c1 (stereo unspecified)	101.8	72.1*	-2.0	-3.7	95.0	99.0	23.6	13.2
COCCN(C(=O)c1cc(-c2ccco2)nc2ccccc12)c1c(N)n(Cc2ccccc2)c(=O)[nH]c1=O	78.5	2.1	·	-5.2	·	·	·	·

Screening results deposited in PubChem by several laboratories.
